According to ChEMBL document CHEMBL4011632, “Design, Synthesis, and Evaluation of Thiazolidine-2,4-dione Derivatives as a Novel Class of Glutaminase Inhibitors” (J Med Chem, 2017):
Activity calls are given as the source filed them. The rule behind the calls is not given here.

Assays:
ASPC1 [1] = assay: Anticlonogenic activity against human Aspc-1 cells at 2 uM after 21 days by crystal violet staining based assay relative to control; type: functional; settings: ASPC1, 504 h
In short: (§1)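 Anchorage-dependent colony formation: AsPC-1 cells seeded at 1000 cells/well in six-well plates and treated with compound. Colony formation is expressed as percent of vehicle treatment. Mean ± SD from at least three independent experiments, each in duplicate.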

ASPC1 [2] = assay: Anticlonogenic activity against human Aspc-1 cells at 10 uM after 21 days by crystal violet staining based assay relative to control; type: functional; settings: ASPC1, 504 h; in short: as §1
ASPC1 [3] = assay: Growth inhibition of human Aspc-1 cells after 72 hrs by MTS assay; type: functional, cell-based; settings: ASPC1, 72 h
In short: (§2)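 Growth inhibition by MTS viability read-out. Cells seeded in 96-well plates at 4000/well (AsPC-1) or 8500/well (MDA-MB-231). Mean ± SD from at least three independent experiments, each in duplicate.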

MDA-MB-231 = assay: Growth inhibition of human MDA-MB-231 cells after 72 hrs by MTS assay; type: functional, cell-based; settings: MDA-MB-231, 72 h; in short: as §2
[4] = target: T1, Glutaminase liver isoform, mitochondrial (Homo sapiens) (UniProt Q9UI32); assay: Inhibition of human GLS2 in GLS1 deficient human Aspc-1 cells assessed as decrease in cellular glutamate production at 3.13 to 100 uM after 4 hrs by amplex red glutamic acid assay
T1 sequence (whole entry): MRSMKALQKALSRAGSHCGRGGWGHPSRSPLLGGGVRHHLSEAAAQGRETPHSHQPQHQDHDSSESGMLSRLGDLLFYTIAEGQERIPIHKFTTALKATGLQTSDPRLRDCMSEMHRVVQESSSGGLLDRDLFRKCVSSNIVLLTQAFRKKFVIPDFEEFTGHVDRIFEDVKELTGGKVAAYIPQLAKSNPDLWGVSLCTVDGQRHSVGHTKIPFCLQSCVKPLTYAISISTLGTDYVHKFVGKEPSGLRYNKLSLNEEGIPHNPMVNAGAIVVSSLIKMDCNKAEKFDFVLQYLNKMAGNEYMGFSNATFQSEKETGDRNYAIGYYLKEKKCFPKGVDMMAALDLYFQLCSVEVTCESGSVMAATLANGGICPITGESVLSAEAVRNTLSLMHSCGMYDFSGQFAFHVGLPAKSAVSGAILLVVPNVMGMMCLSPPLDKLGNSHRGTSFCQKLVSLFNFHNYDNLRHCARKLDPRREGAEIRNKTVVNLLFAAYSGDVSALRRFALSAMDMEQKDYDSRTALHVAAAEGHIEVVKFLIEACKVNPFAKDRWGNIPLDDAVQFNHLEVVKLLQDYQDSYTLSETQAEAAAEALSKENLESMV
In short: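 GLS-knockout AsPC-1 cells made with GLS-KO ZFN mRNA, single-cell cloned, and grown in glutamine-free RPMI 1640 with 10% FBS. Cells seeded at 30 000/well and grown 24 h at 37 °C. Treated 4 h with 1% DMSO vehicle or 3.13−100 μM inhibitor, washed with PBS, and lysed in NP-40 buffer (4 °C, 20 min). Lysate glutamate measured by Amplex Red. Three independent experiments in duplicate.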

[5] = Terminal half life in Sprague-Dawley rat at 2 mg/kg, iv by HPLC-MS analysis; type: ADME, organism-based; settings: in vivo, read-out: beta t1/2 (converted)
In short: (§3)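 Male rats (330−380 g, 9−10 weeks old), jugular-vein cannulated 1 day before dosing, n = 3. Dosed iv in DMA/PEG400 (20%/80%, v/v) or po in 1% CMC/0.5% Tween-80. Blood (100 μL) drawn at 0, 2 min, 5 min (iv only), 15 and 30 min, and 1, 2, 4, 6, 8 and 24 h. Plasma measured by LC-MS/MS; parameters from noncompartmental analysis.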

[6] = Terminal half life in Sprague-Dawley rat at 10 mg/kg, po by HPLC-MS analysis; type: ADME, organism-based; settings: in vivo, read-out: beta t1/2 (converted); in short: as §3
[7] = Volume of distribution at steady state in Sprague-Dawley rat at 2 mg/kg, iv by HPLC-MS analysis; type: ADME, organism-based; settings: in vivo, read-out: Vdss
In short: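 Male rats (330−380 g, 9−10 weeks old), quarantined 1 week, jugular-vein cannula implanted 1 day before dosing; n = 3. Single iv dose in DMA/PEG400 (20%/80%, v/v). Blood (100 μL) was drawn via cannula at 0, 2, 5, 15, 30 min and 1, 2, 4, 6, 8, 24 h and kept on ice. Plasma was analysed by HPLC−MS/MS. Vss came from noncompartmental analysis.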

[8] = Cmax in Sprague-Dawley rat at 10 mg/kg, po by HPLC-MS analysis; type: ADME, organism-based; parameters: dose 10 mg/kg, route oral; settings: in vivo; in short: as §3
[9] = Tmax in Sprague-Dawley rat at 10 mg/kg, po by HPLC-MS analysis; type: ADME, organism-based; settings: in vivo; in short: as §3
[10] = AUC (0 to infinity) in Sprague-Dawley rat at 2 mg/kg, iv by HPLC-MS analysis; type: ADME, organism-based; parameters: dose 2 mg/kg, route intravenous, time infinity; settings: in vivo; in short: as §3
[11] = AUC (0 to infinity) in Sprague-Dawley rat at 10 mg/kg, po by HPLC-MS analysis; type: ADME, organism-based; parameters: dose 10 mg/kg, time infinity, route oral; settings: in vivo
In short: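 Male rats (330−380 g, 9−10 weeks old), jugular-vein cannulated 1 day before dosing, n = 3. Oral dose given in 1% CMC/0.5% Tween-80. Blood (100 μL) taken via cannula at 0, 15 and 30 min and 1, 2, 4, 6, 8 and 24 h, kept on ice. Plasma analysed by HPLC−tandem MS. Parameters from noncompartmental analysis.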

[12] = Oral bioavailability in Sprague-Dawley rat at 10 mg/kg by HPLC-MS analysis; type: ADME, organism-based; settings: in vivo; in short: as §3
ASPC1 [13] = assay: Antitumor activity against human Aspc-1 cells xenografted in Balb/cAnN.Cg-Foxn1nu/CrlNarl mouse assessed as tumor growth inhibition at 25 mg/kg, ip once daily administered for 5 days followed by 2 days without dosing for 43 days relative to control; type: functional; settings: read-out: TGI
In short: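 Male nude mice (7−8 weeks, 18−22 g) received 4.5 × 10^6 AsPC-1 cells sc in the right flank, in HBSS mixed 1:1 with Matrigel. Mice were randomized once mean tumor reached ~100 mm3 (day 1). Dosing was ip once daily, 5 days on/2 days off, with 2% DMSO/PBS as vehicle. Tumors were measured twice weekly, V = ab²/2. %TGI = [1 − ((Tt − T0)/(Ct − C0))] × 100 from median volumes; Student's t test.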

[14] = Inhibition of recombinant human His-tagged KGA S384A mutant expressed in Escherichia coli BL21(DE3)pLysS using glutamine substrate preincubated for 10 mins followed by substrate addition measured after 60 mins
[15] = Inhibition of recombinant human His-tagged KGA R387A mutant expressed in Escherichia coli BL21(DE3)pLysS using glutamine substrate preincubated for 10 mins followed by substrate addition measured after 60 mins
[16] = Inhibition of recombinant human His-tagged KGA R387L mutant expressed in Escherichia coli BL21(DE3)pLysS using glutamine substrate preincubated for 10 mins followed by substrate addition measured after 60 mins
[17] = Inhibition of recombinant human His-tagged KGA K507A mutant expressed in Escherichia coli BL21(DE3)pLysS using glutamine substrate preincubated for 10 mins followed by substrate addition measured after 60 mins
ASPC1 [18] = assay: Synergistic cytotoxicity against human Aspc-1 cells assessed as reduction in cell viability at ED50 in presence of doxorubicin by MTS assay; type: functional
In short: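 AsPC-1 cells treated with compound combinations and viability read by MTS. Combination index at ED50, ED75 and ED90 calculated by the Chou−Talalay method. CI = 1 additive, <1 synergism, >1 antagonism. Representative of three independent experiments.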

[19] = compound: Cc1cc(/C=C2\SC(=O)NC2=O)c(C)n1-c1ccc(-c2ccc(/C=C3\SC(=O)NC3=O)cc2)cc1; assay: (§4) Mixed-type inhibition of recombinant human KGA (L123 to L669 residues) expressed in Escherichia coli BL21(DE3)pLysS assessed as Vmax for substrate at 0.05 uM using glutamine substrate preincubated for 10 mins followed by substrate addition measured after 60 mins by Linerweaver-Burk plot analysis (reference value: 26.2 +/- 0.2 nmol/min/ug)
In short: (§5)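 Kinetic analysis on human KGA: glutamine saturation profiles recorded at 0−0.4 μM inhibitor. Km and Vmax derived at each inhibitor concentration to assign the inhibition mode.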

[20] = compound: Cc1cc(/C=C2\SC(=O)NC2=O)c(C)n1-c1ccc(-c2ccc(/C=C3\SC(=O)NC3=O)cc2)cc1; assay: as §4, with “0.1” for “0.05”; in short: as §5
[21] = compound: Cc1cc(/C=C2\SC(=O)NC2=O)c(C)n1-c1ccc(-c2ccc(/C=C3\SC(=O)NC3=O)cc2)cc1; assay: as §4, with “0.2” for “0.05”; in short: as §5
[22] = compound: Cc1cc(/C=C2\SC(=O)NC2=O)c(C)n1-c1ccc(-c2ccc(/C=C3\SC(=O)NC3=O)cc2)cc1; assay: as §4, with “0.4” for “0.05”; in short: as §5
[23] = compound: Cc1cc(/C=C2\SC(=O)NC2=O)c(C)n1-c1ccc(-c2ccc(/C=C3\SC(=O)NC3=O)cc2)cc1; assay: as §4, with “Km” for “Vmax”, “25.5” for “26.2”, “0.6 mM)” for “0.2 nmol/min/ug)”; in short: as §5
[24] = compound: Cc1cc(/C=C2\SC(=O)NC2=O)c(C)n1-c1ccc(-c2ccc(/C=C3\SC(=O)NC3=O)cc2)cc1; assay: as §4, with “Km” for “Vmax”, “0.1” for “0.05”, “25.5” for “26.2”, “0.6 mM)” for “0.2 nmol/min/ug)”; in short: as §5

## O=C(Cc1ccccc1)Nc1nnc(CCSCCc2nnc(NC(=O)Cc3ccccc3)s2)s1
ASPC1 [1]
  inhibition at 2 µM: 41%
ASPC1 [2]
  inhibition at 10 µM: 98%
ASPC1 [3]
  IC50: 10200 nM
MDA-MB-231
  IC50: 6800 nM
[4]
  inhibition: inactive
[5]
  half-life: 5.3 h
[6]
  half-life: 2 h
[7]
  Vd: 8.8 L/kg
[8]
  Cmax: 40 ng/mL
[9]
  Tmax: 0.7 h
[10]
  AUC(0-inf): 636 ng·h/mL
[11]
  AUC(0-inf): 73 ng·h/mL
[12]
  bioavailability: 2%
ASPC1 [13]
  inhibition in vivo at 25 mg/kg: 55%
[14]
  IC50: 65 nM
[15]
  IC50: 63 nM
[16]
  IC50: 345 nM
[17]
  IC50: 66 nM
ASPC1 [18]
  CI: 0.45 - 0.68

B1: Glutaminase kidney isoform, mitochondrial (Homo sapiens), O94925 (protein)
chain: MMRLRGSGMLRDLLLRSPAGVSATLRRAQPLVTLCRRPRGGGRPAAGPAAAARLHPWWGGGGWPAEPLARGLSSSPSEILQELGKGSTHPQPGVSPPAAPAAPGPKDGPGETDAFGNSEGKELVASGENKIKQGLLPSLEDLLFYTIAEGQEKIPVHKFITALKSTGLRTSDPRLKECMDMLRLTLQTTSDGVMLDKDLFKKCVQSNIVLLTQAFRRKFVIPDFMSFTSHIDELYESAKKQSGGKVADYIPQLAKFSPDLWGVSVCTVDGQRHSTGDTKVPFCLQSCVKPLKYAIAVNDLGTEYVHRYVGKEPSGLRFNKLFLNEDDKPHNPMVNAGAIVVTSLIKQGVNNAEKFDYVMQFLNKMAGNEYVGFSNATFQSERESGDRNFAIGYYLKEKKCFPEGTDMVGILDFYFQLCSIEVTCESASVMAATLANGGFCPITGERVLSPEAVRNTLSLMHSCGMYDFSGQFAFHVGLPAKSGVAGGILLVVPNVMGMMCWSPPLDKMGNSVKGIHFCHDLVSLCNFHNYDNLRHFAKKLDPRREGGDQRVKSVINLLFAAYTGDVSALRRFALSAMDMEQRDYDSRTALHVAAAEGHVEVVKFLLEACKVNPFPKDRWNNTPMDEALHFGHHDVFKILQEYQVQYTPQGDSDNGKENQTVHKNLDGLL
[19]
  Vmax: 26.3 nmol/min/µg
[20]
  Vmax: 26.2 nmol/min/µg
[21]
  Vmax: 22.9 nmol/min/µg
[22]
  Vmax: 15 nmol/min/µg
[23]
  Km: 50.9 mM
[24]
  Km: 69.7 mM
